Rows were chosen to be rich in hits. Some 3.4% of all compounds tested hit in one or more screens of this group.
M1 ag – human M1 muscarinic receptor agonism | P11229 | CHO-K1 hM1, Fluo-8 calcium fluorescence, agonist mode; 0% DMSO, 100% acetylcholine EC100 | activation, % at 3 µM | hit rate 0.33% among 360,000 | AID 588814;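 active = activation above the run's mean compound activation plus 3 SD, cut at about 16% in these data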;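 also: peak over basal fluorescence ratio within a 140 s kinetic read after compound addition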
TAAR1 ag – agonists of human TAAR1 | Q96RJ0 | CHO RD-HGA16 TAAR1, Fluo-8 calcium fluorescence; vehicle wells 0%, saturating PEA agonist 100% | activation, % at 3 µM | hit rate 0.99% among 360,000 | AID 624467;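 active = activation above the mean activation of all test compounds in the run plus 3 SD, cut at about 38% in these data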
Target sequence (Q96RJ0 whole entry, looked up): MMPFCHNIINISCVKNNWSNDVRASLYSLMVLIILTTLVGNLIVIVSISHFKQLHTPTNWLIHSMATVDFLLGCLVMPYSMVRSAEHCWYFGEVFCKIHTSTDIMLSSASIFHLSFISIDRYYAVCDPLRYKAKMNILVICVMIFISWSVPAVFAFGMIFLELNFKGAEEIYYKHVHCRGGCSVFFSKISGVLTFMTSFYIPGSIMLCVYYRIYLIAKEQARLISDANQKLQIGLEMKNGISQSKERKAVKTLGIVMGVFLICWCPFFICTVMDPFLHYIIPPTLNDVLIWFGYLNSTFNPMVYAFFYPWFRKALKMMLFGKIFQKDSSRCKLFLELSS
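Test system: RD-HGA16 (CHO) cells co-expressing Gα16 and hTAAR1 | Doses: Single dose, 3 µM | Schedule: 17-24 h seeding, 75 min 37 °C dye, 30 min RT | Evaluation: % activation from peak over basal fluorescence ratio, DMSO-to-PEA scaled | Technique: Kinetic Fluo-8 calcium fluorescence | Benchmarks: Low control DMSO, high control PEA (EC100)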
M1 PAM – positive allosteric modulators of human M1 muscarinic receptor; P11229; CHO-K1 hM1, Fluo-8 calcium fluorescence, ACh EC20; 0% = ACh EC20, 100% = maximal ACh; activation, % at 3 µM; hit rate 0.088% among 360,000; in the data active = activation above about 19%, passing the limit was not always enough
CHRM1 antagonist – antagonists of human M1 muscarinic receptor. P11229. CHO-K1 hM1, Fluo-8 calcium fluorescence, ACh EC80 antagonist. inhibition, % at 3 µM. hit rate 1.3% among 360,000. AID 588852;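 active = percent inhibition above its own plate's cutoff, namely the mean of that plate's compound wells plus 3 SD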;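 also: peak over basal fluorescence ratio during 140 s after agonist addition; 0% = ACh EC80 plus DMSO and 100% = DMSO alone without agonist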
TAAR1 antag – antagonists of human TAAR1 | inhibition, % at 3 µM | hit rate 1.5% among 360,000 | AID 624466 | CHO RD-HGA16 TAAR1, Fluo-8 calcium fluorescence, antagonist | Q96RJ0;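 active = inhibition above a per-plate cutoff, the mean inhibition of test compounds on that plate plus 3 SD, cut at about 49% in these data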;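 also: 0% = DMSO plus EC80 beta-PEA response and 100% = DMSO alone without agonist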
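Assay system: RD-HGA16 CHO cells with stable hTAAR1 and Gα16 / Reagent: EC80 β-phenethylamine stimulus / Doses: 3 µM, single point / Timing: dye loading 75 min at 37 °C, then 30 min room temperature / Measured by: Fluo-8 intracellular calcium dye fluorescence, real-time kinetic reads / Controls: vehicle wells and EC80 agonist wells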
Starred values were filed as active, the others as inactive; nt = no result given.

SMILES | M1 ag | TAAR1 ag | M1 PAM | CHRM1 antagonist | TAAR1 antag
Cc1sc2ncnc(NCC(O)c3ccc([N+](=O)[O-])cc3)c2c1C (stereo unspecified) | 0 | 8 | -20 | 34* | 28
COc1ccc(/C=C/CN2CCN(CC(C)C)C(CCO)C2)cc1 (stereo unspecified) | -10 | -1 | -22 | 28* | 6
COc1c(C(=O)Nc2ccc(Cc3ccncc3)cc2)ccc2ccccc12 | -2 | 11 | -4 | 11 | 55*
Cc1ccc2nc(-c3cccc(Cl)c3)c(Cc3ccccc3C(F)(F)F)n2c1 | nt | 4 | nt | nt | -16
COc1ccc(C(=O)Nc2ccc(C)cn2)cc1S(=O)(=O)N1CCCc2ccccc21 | -4 | 2 | -13 | 23* | 4
CN(Cc1ccccc1)c1cc2c(c3c1ccn3C)C1CCC2C1 (stereo unspecified) | -3 | 3 | 1 | -30 | -25
COc1ccc(CN(C(=O)CSc2nnc(-c3c[nH]c4ccccc34)o2)c2ccc(F)cc2)cc1OC | 0 | 26 | -5 | 14 | 82*
COc1cccc(C(C)(O)c2nc(-c3ccc(N(C)C)cc3)cs2)c1 (stereo unspecified) | 0 | 1 | -14 | 27 | 11
O=C(/C=C/c1ccccc1)Nc1cccc(C(=O)NCCCCc2ccccc2)c1 | -1 | 12 | -15 | 24 | 67*
COc1ccc(CNn2c(-c3cccs3)nc3ccccc3c2=O)cc1OC | -7 | 13 | -23 | 20 | 51*
CCN(CC)Cc1ccccc1Sc1ccccc1 | -7 | 9 | -26 | 98* | -7
CN1C[C@@H]2C(c3ccccc3)C3(c4ccccc4)CC2(C3)[C@H]1c1ccccc1 (stereo partly specified) | -14 | 15 | -36 | 78* | -13
C[C@@H]1CN([C@@H](C)CO)C(=O)c2ccccc2-c2ccccc2CO[C@@H]1CN(C)Cc1ccc(Cl)c(Cl)c1 | nt | 6 | nt | nt | -4
CCn1c(N2CCN(S(=O)(=O)c3ccc(F)cc3)CC2)nc2ccccc21 | -5 | 11 | -6 | 11 | 23
CCN(CC)CCNC(=O)c1ccc(Cl)c(S(=O)(=O)Nc2ccccc2OC)c1 | -9 | 8 | 2 | -32 | 9
COc1ccc(CC(=O)OCC(=O)c2ccc(S(=O)(=O)N3CCCCC3)cc2)cc1 | 8 | 7 | -1 | 1 | 7
O=C(COc1ccc(S(=O)(=O)N2CCCC2)cc1Cl)Nc1ccc2c(c1)OCO2 | -3 | 10 | -1 | 4 | 50*
CC(C)CN1CCC(=O)N(CCSc2ccccc2)CC1 | 34* | 8 | 0 | 5 | 1
CC(=O)Nc1ccc(NC(=O)CSc2nnnn2-c2ccc(F)cc2)cc1 | -2 | 1 | 10 | -9 | -9
Cc1nn(-c2ccc(F)cc2)c2nc(N)c(C#N)c(-c3ccc(O)c(O)c3)c12 | 2 | 6 | 6 | -1 | 51*
c1ccc2c(Nc3ccc4c(c3)OCCO4)c3c(nc2c1)CCCC3 | -10 | 9 | -29 | 28* | -24
Cc1ccc(-c2csc3ncnc(N4CCN(S(=O)(=O)c5ccc(C#N)cc5)CC4)c23)cc1 | -4 | 2 | 2 | -1 | -11
COc1cccc(C(=O)N[C@H](C(=O)N2CCC[C@H]2C(=O)NC2CCCC2)C2CCCCC2)c1 | nt | -1 | nt | nt | -23
Cc1ccc(C)c(OCC(=O)N/N=C/c2c(C)nn(-c3ccccc3)c2Cl)c1 | nt | 11 | nt | nt | 53*
COc1ccc(C2(c3ccc(OC)cc3)NC(=O)N(CC(=O)NCC(C)c3ccccc3)C2=O)cc1 (stereo unspecified) | 2 | 22 | -9 | 15 | 57*
SMILES | M1 ag | TAAR1 ag | M1 PAM | CHRM1 antagonist | TAAR1 antag
COc1cccc(C(O)c2ncc(-c3cccc4ccccc34)[nH]2)c1 (stereo unspecified) | -5 | 3 | -2 | -6 | -12
COc1cc2c(C)nc3c(c(C)nn3-c3ccccc3)c2cc1OC | -1 | 0 | 6 | -5 | -20
O=C(CCC(=O)N1CCN(c2ccc(F)cc2)CC1)c1ccc(Cl)cc1 | -1 | -2 | 1 | -5 | -2
COc1ccc(-c2ccc3c(n2)CCCN3S(=O)(=O)c2ccc(C(F)(F)F)cc2)cc1 | nt | 0 | nt | nt | -41
CCCc1nc2oc3c(Cl)ncnc3c2c2c1CCCC2 | -7 | 2 | -24 | 52* | -42
COC(=O)C1=C(C)N(C)C(=NCc2cccc(C(F)(F)F)c2)NC1c1ccc(Cl)cc1 (stereo unspecified) | nt | 22 | nt | nt | 47
Fc1cccc(NC(=S)NNc2ccccc2)c1 | -3 | 1 | 5 | -4 | 3
CC1CCN(CCCCOc2ccc(C(=O)c3ccccc3)cc2)CC1 | -3 | 10 | -24 | 55* | -5
Cc1ccc(S(=O)(=O)Nc2cccc(C(=O)NCC(c3ccco3)N(C)C)c2)cc1F (stereo unspecified) | -7 | 4 | -25 | 43* | -1
OC(c1cccs1)(c1cccs1)C1C[N+]2(CF)CCC1CC2 (stereo unspecified) | -8 | 2 | -22 | 83* | 5
O=C(CSc1ccc(Cl)cc1)N1CCC(c2nc3ccccc3s2)CC1 | -2 | 9 | -7 | 11 | 36
COc1ccc(CNS(=O)(=O)c2ccccc2Br)c(OC)c1 | nt | 2 | nt | nt | -29
O=C(CCc1ccccn1)N1CCCC(Nc2cccc(F)c2)C1 (stereo unspecified) | 27* | 1 | 8 | -1 | -12
CCC(CC)c1nnc(NC(=O)c2c(C)nn(Cc3ccccc3Cl)c2C)s1 | 14 | 41* | 6 | 5 | 15
O=C(c1ccc(Cl)c(S(=O)(=O)N2CCc3ccccc32)c1)N1CCN(c2ccccc2O)CC1 | -3 | 22 | -14 | 25* | 61*
CN(C)S(=O)(=O)c1ccc(Nc2ccc(-c3ccc4c(c3)OCCO4)nn2)cc1 | -1 | 16 | -1 | -2 | 49*
COC(=O)C1=C(C)N(C)C(=NCC2CC2)NC1c1cccc(Cl)c1 (stereo unspecified) | nt | 0 | nt | nt | -4
CCN(CC)CC(=O)N1N=C(c2cccs2)CC1c1ccco1 (stereo unspecified) | -5 | 11 | -21 | 51* | -12
Fc1ccccc1-c1nc(-c2ccccc2)no1 | -2 | 2 | 3 | -20 | 5
FC(F)(F)c1ccccc1Cc1c(-c2cccc(Cl)c2)nc2ccc(Cl)cn12 | 0 | 1 | 2 | -21 | -6
CC(=O)N1CCCc2cc(S(=O)(=O)N3CCCC(C(=O)N4CCN(c5cc(C)ccc5C)CC4)C3)ccc21 (stereo unspecified) | 3 | 4 | -15 | 41* | 33
C[C@@]12C(=O)Nc3cc(F)ccc3C(=O)N1[C@H]1c3ccccc3OC[C@@H]1[C@@H]2c1ccccc1 | -5 | nt | -33 | 75* | nt
CCOC(=O)Nc1ccc2c(c1)N(C(=O)CCN1CCN(C)CC1)c1ccccc1S2 | 12 | 1 | -11 | -20 | -9

Compound activity (PubChem)
